Source: ChEMBL document CHEMBL3259723, “Membrane active vancomycin analogues: a strategy to combat bacterial resistance” (J Med Chem, 2014)
The source made the active and inactive calls. No cut-off for these calls is given here.

How the values were obtained:
Staphylococcus aureus [1] = experiment: Antibacterial activity against methicillin-sensitive Staphylococcus aureus MTCC 737 assessed as growth inhibition by broth microdilution method; format: functional
Outline: (§1)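 Broth microdilution per CLSI; compounds serially diluted in autoclaved water. Bacteria grown 6 h in suitable media, diluted to 10⁵ CFU/mL; compound added to bacterial suspension, incubated at 37 °C, OD600 read. Triplicate wells, experiment done at least twice; mean OD versus concentration sigmoidally fitted, MIC taken where OD equals no-bacteria control.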

Staphylococcus aureus [2] = experiment: Antibacterial activity against methicillin-resistant Staphylococcus aureus ATCC 33591 assessed as growth inhibition by broth microdilution method; format: functional
Outline: (§2)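 Broth microdilution per CLSI; compounds serially diluted in sterile water, added to bacteria at 10^5 CFU/mL (diluted from 6 h cultures). Incubated at 37 °C, OD600 read. Triplicate wells, experiment done at least twice. Mean OD plotted against concentration and fitted sigmoidally; MIC taken where OD matches the no-bacteria control.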

Enterococcus faecium [3] = experiment: Antibacterial activity against vancomycin-sensitive Enterococcus faecium ATCC 19634 assessed as growth inhibition by broth microdilution method; format: functional; outline: as §1
Enterococcus faecium [4] = experiment: Antibacterial activity against vancomycin-resistant VanA phenotype of Enterococcus faecium ATCC 51559 assessed as growth inhibition by broth microdilution method; format: functional; outline: as §2
Staphylococcus aureus [5] = experiment: Antibacterial activity against vancomycin-intermediate-resistant Staphylococcus aureus assessed as growth inhibition by broth microdilution method; format: functional; outline: as §2
Staphylococcus aureus [6] = experiment: Antibacterial activity against methicillin-resistant Staphylococcus aureus ATCC 33591 assessed as induction of membrane depolarization measured at < 3 mins by DiSC3(5) dye-based spectrofluorometric analysis; format: functional, organism-based
Outline: (§3)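 Membrane potential assay with DiSC3(5): dye added to cells until maximal uptake, seen as a fluorescence minimum (about 10 min). Compounds then added and depolarization followed as the fluorescence increase over a further 10 min.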

Enterococcus faecium [7] = experiment: Antibacterial activity against vancomycin-resistant VanA phenotype of Enterococcus faecium ATCC 51559 assessed as induction of membrane depolarization measured at < 3 mins by DiSC3(5) dye-based spectrofluorometric analysis; format: functional, organism-based; outline: as §3
Enterococcus faecium [8] = experiment: Antibacterial activity against vancomycin-resistant VanA phenotype of Enterococcus faecium ATCC 51559 assessed as induction of cytoplasmic membrane permeabilization at 10 uM measured for 10 mins by propidium iodide uptake assay; format: functional, organism-based
Outline: (§4)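 Mid-log (6 h) cells harvested at 4 °C, washed and resuspended in PBS pH 7.2. Compound added to cells with 10 μM propidium iodide. Fluorescence (ex 535/em 617 nm) monitored 10 min at RT; the rise in PI fluorescence taken as inner membrane permeabilization.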

Staphylococcus aureus [9] = experiment: Antibacterial activity against methicillin-resistant Staphylococcus aureus ATCC 33591 assessed as induction of cytoplasmic membrane permeabilization measured within 5 mins by propidium iodide uptake assay; format: functional, organism-based; outline: as §4
Staphylococcus aureus [10] = experiment: Antibacterial activity against methicillin-resistant Staphylococcus aureus ATCC 33591 assessed as leakage of intracellular potassium ion at 10 uM measured for 10 mins by PBFI-AM dye-based spectrofluorometric analysis relative to control; format: functional
Outline: (§5)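 Mid-log (6 h) cells washed twice and resuspended in 10 mM HEPES pH 7.2 with 0.5% glucose. Signal stabilized 60 s at RT, then 1 μM PBFI-AM added and a 2 min baseline recorded before compound.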

Enterococcus faecium [11] = experiment: Antibacterial activity against vancomycin-resistant VanA phenotype of Enterococcus faecium ATCC 51559 assessed as leakage of intracellular potassium ion at 10 uM measured for 10 mins by PBFI-AM dye-based spectrofluorometric analysis; format: functional, organism-based; outline: as §5
Enterococcus faecium [12] = experiment: Antibacterial activity against vancomycin-resistant VanA phenotype of Enterococcus faecium ATCC 51559 assessed as induction of membrane depolarization at 10 uM measured for 10 mins by DiSC3(5) dye-based spectrofluorometric analysis; format: functional, organism-based; outline: as §3

Row | Structure (SMILES) | MIC90 (Staphylococcus aureus [1]) [µM] | MIC90 (Staphylococcus aureus [2]) [µM] | MIC90 (Enterococcus faecium [3]) [µM] | MIC90 (Enterococcus faecium [4]) [µM] | MIC (Staphylococcus aureus [1]) [µM] | MIC (Staphylococcus aureus [2]) [µM] | MIC (Staphylococcus aureus [5]) [µM] | MIC (Enterococcus faecium [3]) [µM] | MIC (Enterococcus faecium [4]) [µM] | Activity (Staphylococcus aureus [6]) | Activity (Enterococcus faecium [7]) | Activity (Enterococcus faecium [8]) | Activity (Staphylococcus aureus [9]) | Activity (Staphylococcus aureus [10]) | Activity (Enterococcus faecium [11]) | Activity (Enterococcus faecium [12])
1 | CCCCCCCCCCNCCN[C@@]1(C)C[C@H](O[C@H]2[C@H](Oc3c4cc5cc3Oc3ccc(cc3Cl)[C@@H](O)[C@@H](NC(=O)[C@@H](CC(C)C)NC)C(=O)N[C@@H](CC(N)=O)C(=O)N[C@H]5C(=O)N[C@H]3C(=O)N[C@H](C(=O)N[C@H](C(=O)O)c5cc(O)c(CNCP(=O)(O)O)c(O)c5-c5cc3ccc5O)[C@H](O)c3ccc(c(Cl)c3)O4)O[C@H](CO)[C@@H](O)[C@@H]2O)O[C@@H](C)[C@H]1O [TELAVANCIN] | 0.3 | 0.3 | 0.15 | 4 | – | – | – | – | – | – | – | – | – | – | – | –
2 | CCCCCCCCCC[N+](C)(C)CCCNC(=O)[C@H]1NC(=O)[C@H]2NC(=O)[C@H](NC(=O)[C@@H]3NC(=O)[C@H](CC(N)=O)NC(=O)[C@H](NC(=O)[C@@H](CC(C)C)NC)[C@H](O)c4ccc(c(Cl)c4)Oc4cc3cc(c4O[C@@H]3O[C@H](CO)[C@@H](O)[C@H](O)[C@H]3O[C@H]3C[C@](C)(N)[C@H](O)[C@H](C)O3)Oc3ccc(cc3Cl)[C@H]2O)c2ccc(O)c(c2)-c2c(O)cc(O)cc21 | – | – | – | – | 0.31 | 0.31 | 0.3 | 0.2 | 3 | Dose-dependent effect | Dose-dependent effect | Active | Dose-dependent effect | Active | Active | –
3 | CCCCCCCCCCCCCCNCCCNC(=O)[C@H]1NC(=O)[C@H]2NC(=O)[C@H](NC(=O)[C@@H]3NC(=O)[C@H](CC(N)=O)NC(=O)[C@H](NC(=O)[C@@H](CC(C)C)NC)[C@H](O)c4ccc(c(Cl)c4)Oc4cc3cc(c4O[C@@H]3O[C@H](CO)[C@@H](O)[C@H](O)[C@H]3O[C@H]3C[C@](C)(N)[C@H](O)[C@H](C)O3)Oc3ccc(cc3Cl)[C@H]2O)c2ccc(O)c(c2)-c2c(O)cc(O)cc21 | – | – | – | – | 0.55 | 0.61 | 1 | 0.4 | 5 | – | – | inactive | – | – | inactive | inactive
4 | CN[C@H]1C(=O)N[C@@H]2Cc3ccc(cc3)Oc3cc4cc(c3O[C@@H]3O[C@H](C(=O)O)[C@@H](O)[C@H](O)[C@H]3NC(=O)CCCCCCCCC(C)C)Oc3ccc(cc3Cl)[C@@H](O)[C@@H]3NC(=O)[C@H](NC(=O)[C@@H]4NC(=O)[C@@H](NC2=O)c2cc(cc(O)c2Cl)Oc2cc1ccc2O)c1ccc(O)c(c1)-c1c(O[C@H]2O[C@H](CO)[C@@H](O)[C@H](O)[C@@H]2O)cc(O)cc1[C@@H](C(=O)NCCCN(C)C)NC3=O [DALBAVANCIN] | 0.04 | 0.04 | 0.08 | > 18 | – | – | – | – | – | – | – | – | – | – | – | –
5 | CCCCCCCCCCCCCCCCCC[N+](C)(C)CCCNC(=O)[C@H]1NC(=O)[C@H]2NC(=O)[C@H](NC(=O)[C@@H]3NC(=O)[C@H](CC(N)=O)NC(=O)[C@H](NC(=O)[C@@H](CC(C)C)NC)[C@H](O)c4ccc(c(Cl)c4)Oc4cc3cc(c4O[C@@H]3O[C@H](CO)[C@@H](O)[C@H](O)[C@H]3O[C@H]3C[C@](C)(N)[C@H](O)[C@H](C)O3)Oc3ccc(cc3Cl)[C@H]2O)c2ccc(O)c(c2)-c2c(O)cc(O)cc21.O=C([O-])C(F)(F)F | – | – | – | – | 5.03 | – | 0.92 | – | 1.9 | Dose-dependent effect | Dose-dependent effect | Active | Dose-dependent effect | 99% | Active | –
